# From ChEMBL document CHEMBL4364267, “Hydrogen sulfide donating ent-kaurane and spirolactone-type 6,7-seco-ent-kaurane derivatives: Design, synthesis and antiproliferative properties” (Eur J Med Chem, 2019)
# The source made the active and inactive calls. No cut-off for these calls is given here.
# Assays:
# [1] = tested on: Bel-7402; assay: Induction of mitochondrial membrane potential loss in human Bel7402 cells assessed as cell population with intact mitochondrial membrane potential at 0.90 uM after 48 hrs by JC1 staining-based flow cytometry analysis (reference value: 98.67%); type: functional
# In short: (§1)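 Bel-7402 cells in 6-well plates exposed for 48 h to 0, 0.45, 0.90 or 1.80 μM, DMSO as vehicle. Washed with PBS and stained with JC-1 at room temperature in the dark. Cells with collapsed membrane potential counted by flow cytometry.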
# [2] = tested on: A549; assay: Antiproliferative activity against human A549 cells assessed as reduction in cell viability after 72 hrs by MTT assay; type: functional, cell-based; conditions: A549, 72 h
# In short: (§2)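 MTT assay over 72 h, compounds at 64, 16, 4, 1, 0.25, 0.0625 and 0.015625 μM. MTT solution (5 mg/mL) and DMSO added afterwards, 10 min at room temperature, absorbance read at 490 nm. IC50 calculated as the mean ± SD of three independent experiments.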
# [3] = tested on: Bel-7402; assay: Induction of apoptosis in human Bel7402 cells assessed as late apoptotic cells at 0.90 uM after 48 hrs by Annexin V-FITC/propidium iodide staining based flow cytometry (reference value: 0.68%); type: functional
# In short: (§3)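 Bel-7402 cells in 6-well plates treated with 0, 0.45, 0.90 or 1.80 μM, washed twice with PBS and resuspended in annexin V binding buffer. Stained with annexin V-FITC and PI for 15 min at room temperature in the dark, then analysed by flow cytometry. Methods state 24 h exposure; the figure legend states 48 h.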
# [4] = tested on: Bel-7402; assay: Induction of mitochondrial membrane potential loss in human Bel7402 cells assessed as cell population with intact mitochondrial membrane potential at 0.45 uM after 48 hrs by JC1 staining-based flow cytometry analysis (reference value: 98.67%); type: functional; in short: as §1
# [5] = tested on: Bel-7402; assay: Induction of apoptosis in human Bel7402 cells assessed as viable cells at 0.90 uM after 48 hrs by Annexin V-FITC/propidium iodide staining based flow cytometry (reference value: 97.22%); type: functional; conditions: Bel-7402, 48 h, read-out: Activity; in short: as §3
# [6] = tested on: Bel-7402; assay: Cell cycle arrest in human Bel7402 cells assessed as accumulation of cells at G1 phase at 0.90 uM after 48 hrs by propidium iodide/RNase staining based flow cytometric analysis (reference value: 30.95%); type: functional
# [7] = tested on: SGC-7901; assay: Antiproliferative activity against human SGC7901 cells assessed as reduction in cell viability after 72 hrs by MTT assay; type: functional, cell-based; conditions: SGC-7901, 72 h; in short: as §2
# [8] = tested on: Bel-7402; assay: Induction of apoptosis in human Bel7402 cells assessed as necrotic cells at 0.90 uM after 48 hrs by Annexin V-FITC/propidium iodide staining based flow cytometry (reference value: 0.01%); type: functional; in short: as §3
# [9] = Selectivity index, ratio of IC50 for human PBMC to IC50 for human Bel7402 cells after 72 hrs by MTT assay; type: toxicity; conditions: PBMC versus Bel7402 cells, read-out: Ratio IC50
# [10] = tested on: Bel-7402; assay: Induction of apoptosis in human Bel7402 cells assessed as viable cells at 0.45 uM after 48 hrs by Annexin V-FITC/propidium iodide staining based flow cytometry (reference value: 97.22%); type: functional; conditions: Bel-7402, 48 h, read-out: Activity; in short: as §3
# [11] = tested on: Bel-7402; assay: Cell cycle arrest in human Bel7402 cells assessed as accumulation of cells at G1 phase after 48 hrs by propidium iodide/RNase staining based flow cytometric analysis; type: functional
# [12] = tested on: Bel-7402; assay: Cell cycle arrest in human Bel7402 cells assessed as accumulation of cells at G2 phase at 0.90 uM after 48 hrs by propidium iodide/RNase staining based flow cytometric analysis (reference value: 29.97%); type: functional
# [13] = tested on: K562; assay: Antiproliferative activity against human K562 cells assessed as reduction in cell viability after 72 hrs by MTT assay; type: functional, cell-based; conditions: K562, 72 h; in short: as §2
# [14] = tested on: Bel-7402; assay: Induction of apoptosis in human Bel7402 cells assessed as reduction in PARP expression at 0.45 to 1.80 uM after 48 hrs by Western blot analysis; type: functional, cell-based
# [15] = tested on: Bel-7402; assay: Induction of mitochondrial membrane potential loss in human Bel7402 cells assessed as cell population with intact mitochondrial membrane potential at 1.80 uM after 48 hrs by JC1 staining-based flow cytometry analysis (reference value: 98.67%); type: functional; in short: as §1
# [16] = tested on: Bel-7402; assay: Induction of apoptosis in human Bel7402 cells assessed as late apoptotic cells at 1.80 uM after 48 hrs by Annexin V-FITC/propidium iodide staining based flow cytometry (reference value: 0.68%); type: functional; in short: as §3
# [17] = tested on: Bel-7402; assay: Induction of apoptosis in human Bel7402 cells assessed as early apoptotic cells at 1.80 uM after 48 hrs by Annexin V-FITC/propidium iodide staining based flow cytometry (reference value: 2.09%); type: functional; in short: as §3
# [18] = tested on: Bel-7402; assay: Induction of apoptosis in human Bel7402 cells assessed as reduction in Bcl-2 expression at 0.90 to 1.80 uM after 48 hrs by Western blot analysis; type: functional, cell-based
# [19] = tested on: Bel-7402; assay: Induction of apoptosis in human Bel7402 cells after 48 hrs by Annexin V-FITC/propidium iodide staining based assay; type: functional, cell-based; in short: as §3
# [20] = Induction of H2S generation in PBS containing Na2S and MB+ cocktail in presence of TCEP/L-cysteine measured at 15 to 20 mins after 20 mins compound incubation by methylene blue dye based UV-Vis spectrophotometric method; type: functional
# In short: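 Na2S standards (5–150 μM) in sodium phosphate buffer reacted 20 min at room temperature with methylene blue cocktail (FeCl3/HCl, N,N-dimethyl-1,4-phenylenediamine/HCl, Zn(OAc)2) to build a 670 nm calibration curve. Compounds from 40 mM THF stock added to phosphate buffer with 1 mM TCEP or L-cysteine. Aliquots taken into the cocktail at set times, incubated 20 min, read at 670 nm. Mean of three experiments.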
# [21] = tested on: Bel-7402; assay: Induction of apoptosis in human Bel7402 cells assessed as reduction in procaspase-3 expression at 0.90 to 1.80 uM after 48 hrs by Western blot analysis; type: functional, cell-based
# [22] = tested on: Bel-7402; assay: Induction of apoptosis in human Bel7402 cells assessed as increase in cytochrome C expression at 0.90 to 1.80 uM after 48 hrs by Western blot analysis; type: functional, cell-based
# [23] = tested on: Bel-7402; assay: Cell cycle arrest in human Bel7402 cells assessed as accumulation of cells at G2 phase at 0.45 uM after 48 hrs by propidium iodide/RNase staining based flow cytometric analysis (reference value: 29.97%); type: functional
# [24] = tested on: PBMC; assay: Cytotoxicity against human PBMC assessed as reduction in cell viability after 72 hrs by MTT assay; type: cell-based; in short: as §2
# [25] = Selectivity index, ratio of IC50 for human L02 cells to IC50 for human Bel7402 cells after 72 hrs by MTT assay; type: toxicity; conditions: L02 cells versus Bel7402 cells, read-out: Ratio IC50
# [26] = tested on: Bel-7402; assay: Induction of mitochondrial membrane potential loss in human Bel7402 cells assessed as cell population with mitochondrial membrane potential collapse at 0.45 uM after 48 hrs by JC1 staining-based flow cytometry analysis (reference value: 1.28%); type: functional; in short: as §1
# [27] = tested on: L02; assay: Cytotoxicity against human L02 cells assessed as reduction in cell viability after 72 hrs by MTT assay; type: cell-based; conditions: L02, 72 h; in short: as §2
# [28] = tested on: Bel-7402; assay: Cell cycle arrest in human Bel7402 cells assessed as accumulation of cells at S phase at 0.90 uM after 48 hrs by propidium iodide/RNase staining based flow cytometric analysis (reference value: 39.09%); type: functional
smiles,measurement,setting,value
C=C1C(=O)[C@@]23C(=O)OC[C@]4(C(=O)CCC(C)(C)[C@H]4C=O)[C@@H]2CC[C@@H]1[C@H]3OC(=O)CCCC(=O)Oc1ccc(-c2cc(=S)ss2)cc1,Activity,[1],69.04%
same,IC50,[2],5.21 µM
same,Activity,[3],12.3%
same,Activity,[4],81.5%
same,viability at 0.9 µM,[5],72.5%
same,Activity,[6],42.3%
same,IC50,[7],4.36 µM
same,Activity,[8],0.06%
same,selectivity ratio at 72 h,[9],24
same,viability at 0.45 µM,[10],82.2%
same,Activity,[11],Dose-dependent effect
same,Activity,[12],19.81%
same,IC50,[13],1.01 µM
same,Activity,[14],Active
same,Activity,[15],41.23%
same,Activity,[16],36.64%
same,Activity,[17],18.68%
same,Activity,[18],Active
same,Activity,[19],Dose-dependent effect
same,Activity,[20],Active
same,Activity,[21],Active
same,Activity,[22],Active
same,Activity,[23],22.21%
same,IC50,[24],19.9 µM
same,selectivity ratio at 72 h,[25],24
same,Activity,[26],18.48%
same,IC50,[27],20.8 µM
same,Activity,[28],37.9%
